ChEMBL document CHEMBL1143700, “Antiangiogenic versus cytotoxic activity in analogues of aeroplysinin-1” (Bioorg Med Chem, 2007)
≈ marks a conversion by molar mass, not a printed value.

Assays:
[1] = Effect on tube formation of BAEC assessed as sprouting inhibition after 48 hrs; type: functional, Bos taurus
Method in brief: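 BAE cells coated onto Cytodex 3 microcarrier beads over 48 h at 37 °C, 5% CO₂. Beads (250/mL) seeded onto Matrigel in wells containing compound; medium added after 30 min. After 48 h, sprout extent and length scored by microscopy against untreated wells. MIC = lowest concentration with no tube formation; ">" means not reached at the top concentration tested.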

[2] = Ratio of MIC for BAEC sprouting to IC50 for BAEC; type: functional, Bos taurus
[3] = Cytotoxicity against BAEC after 2 days by MTT assay; type: cell-based, Bos taurus
Method in brief: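 BAE cells (primary bovine aortic endothelium, collagenase-isolated; grown in DMEM/20% FBS), 8·10³ per well, exposed to serial dilutions for 2 days at 37 °C, 5% CO₂. MTT (5 mg/mL in PBS) then added for a further 2 h at 37 °C. Formazan dissolved in DMSO and read spectrophotometrically. IC50 = concentration inhibiting growth by 50%; ">" means not reached at the top concentration tested.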

[4] = Bos taurus, 48 h, read-out: MIC

Compound | MIC [1, 4] [µM] | MIC [1] [µM] | Ratio [2] | IC50 ([3]; Bos taurus, BAEC, 48 h) [µM] | IC50 ([3]; baec) [µM]
COC1=CC(=O)[C@]2(C=C1)CO2 | 33 (≈ 5.02 µg/mL) |  | 1 | 33 | 
COC(=O)COc1c(CO)cc(Br)c(OC)c1Br | > 26 |  |  | > 26 | 
COc1c(Br)cc(C=O)c(OC(=O)c2ccc(N(C)C)cc2)c1Br | > 44 |  |  | > 22 | 
COc1c(Br)cc(CO)c(O)c1Br | > 16 |  |  | > 16 | 
COC1=CC(=O)[C@]2(C=C1Br)CO2 | > 22 |  |  | > 22 | 
OCc1cc(Br)cc(Br)c1O | 71 (≈ 20 µg/mL) |  |  | > 35 | 
COC(=O)COc1c(C=O)cc(Br)c(OC)c1Br | 52 (≈ 19.9 µg/mL) |  | 3 | 151 | 
COc1ccc(C=O)c(O)c1 | > 33 |  |  | > 33 | 
COc1c(Br)cc(C=O)c(OCc2cc(N(C)C)ccc2Br)c1Br | > 38 |  |  | > 19 | 
COc1c(Br)cc(C=O)c(O)c1Br | > 16 |  |  | 806 | 
COc1c(Br)cc(/C=C2\N=C(c3ccccc3)OC2=O)c(OCc2cc(N(C)C)ccc2Br)c1Br [listing 1 of 2 here] | > 28 |  |  |  | 71
COc1c(Br)cc(/C=C2\N=C(c3ccccc3)OC2=O)c(OC(=O)c2ccc(N(C)C)cc2)c1Br | > 17 |  |  | 83 | 
COC(=O)/C=C/c1cc(Br)c(OC)c(Br)c1O | > 14 |  |  | > 14 | 
COC(=O)/C(=C/c1cc(Br)c(OC)c(Br)c1OCc1ccccc1)NC(=O)c1ccccc1 | > 35 |  |  | > 17 | 
COc1c(Br)cc(CO)c(OCc2ccccc2)c1Br | > 12 |  |  | > 12 | 
COc1c(Br)cc(/C=C2\N=C(c3ccccc3)OC2=O)c(OCc2cc(N(C)C)ccc2Br)c1Br [listing 2 of 2 here] |  | >30 |  |  | > 15
COC(=O)CCc1cc(Br)c(OC)c(Br)c1O | > 27 |  |  | 136 | 
O=Cc1cc(Br)cc(Br)c1O | 71 (≈ 19.9 µg/mL) |  | 0.5 | 36 | 
COc1c(Br)cc(/C=C2\N=C(c3ccccc3)OC2=O)c(O)c1Br | > 22 |  |  | > 22 | 
COc1c(Br)cc2c(c1Br)OCC(O)OC2 (centres undefined) | > 28 |  |  | > 28 | 
COc1c(Br)cc(C=O)c(OCc2ccccc2)c1Br | > 12.5 |  |  | > 12.5 | 
COc1c(Br)cc(C=O)c(OC(C)=O)c1Br | 33 (≈ 11.6 µg/mL) |  | 0.7 | 23 | 

Continued by falling MIC [1, 4], values first:

MIC [1, 4] [µM] | MIC [1] [µM] | Compound | Ratio [2] | IC50 ([3]; Bos taurus, BAEC, 48 h) [µM] | IC50 ([3]; baec) [µM]
28 (≈ 9.97 µg/mL) |  | COc1c(Br)cc(CO)c(OCCO)c1Br |  | > 28 | 
27 (≈ 15 µg/mL) |  | COc1c(Br)cc(/C=C2\N=C(c3ccccc3)OC2=O)c(OC(=O)c2ccccc2)c1Br |  | > 18 | 
25 (≈ 5.03 µg/mL) |  | O=C1C=CC(Br)=C[C@]12CO2 |  | > 25 | 
15 (≈ 5.1 µg/mL) |  | COC1=C(Br)C(=O)[C@@]2(CO2)C(OC)=C1Br |  | > 15 | 
3 (≈ 0.93 µg/mL) |  | COC1=C(Br)C(=O)[C@]2(C=C1Br)CO2 | 54 | 161 | 
3 (≈ 0.693 µg/mL) |  | COC1=C(Br)C(=O)[C@]2(C=C1)CO2 | 4 | 11 | 
2 (≈ 0.678 µg/mL) |  | COC1=C(Br)[C@H](O)[C@](O)(CC#N)C=C1Br (single isomer, unassigned) | 14 | 29 | 
2 (≈ 1.12 µg/mL) |  | O=C1C2(Br)C=C(Br)C([C@H]3[C@]2(Br)C=C(Br)C(=O)[C@]32CO2)[C@@]12CO2 (some centres undefined) | 2 | 4 | 
2 (≈ 0.56 µg/mL) |  | O=C1C(Br)=CC(Br)=C[C@]12CO2 | 6 | 12 | 
1 (≈ 0.543 µg/mL) |  | COc1c(Br)cc(/C=C2\N=C(c3ccccc3)OC2=O)c(OCc2ccccc2)c1Br | 921 | 921 | 
